Reference: ChEMBL document CHEMBL3784971, “Synthesis, characterization, antimicrobial and biofilm inhibitory studies of new esterquats” (Bioorg Med Chem Lett, 2016)
≈ marks a conversion by molar mass, not a printed value.

How the values were obtained:
[1] = system: Raoultella planticola; test: Bactericidal activity against Klebsiella planticola MTCC 530 after 24 hrs by serial dilution method; format: functional; settings: MTCC 530, 24 h
[2] = system: Escherichia coli; test: Antimicrobial activity against Escherichia coli MTCC 739 assessed as growth inhibition after 24 hrs by agar well diffusion method; format: functional; settings: MTCC 739, 24 h
[3] = system: Bacillus subtilis; test: Bactericidal activity against Bacillus subtilis MTCC 121 after 24 hrs by serial dilution method; format: functional; settings: MTCC 121, 24 h
[4] = system: Bacillus subtilis; test: Antimicrobial activity against Bacillus subtilis MTCC 121 assessed as growth inhibition after 24 hrs by agar well diffusion method; format: functional; settings: MTCC 121, 24 h
[5] = system: Micrococcus luteus; test: Antimicrobial activity against Micrococcus luteus MTCC 2470 assessed as growth inhibition after 24 hrs by agar well diffusion method; format: functional; settings: MTCC 2470, 24 h
[6] = system: Staphylococcus aureus; test: Bactericidal activity against Staphylococcus aureus MTCC 96 after 24 hrs by serial dilution method; format: functional; settings: MTCC 96, 24 h
[7] = system: Micrococcus luteus; test: Bactericidal activity against Micrococcus luteus MTCC 2470 after 24 hrs by serial dilution method; format: functional; settings: MTCC 2470, 24 h
[8] = system: Staphylococcus aureus; test: Antimicrobial activity against Staphylococcus aureus MTCC 96 assessed as growth inhibition after 24 hrs by agar well diffusion method; format: functional; settings: MTCC 96, 24 h
[9] = system: Escherichia coli; test: Bactericidal activity against Escherichia coli MTCC 739 after 24 hrs by serial dilution method; format: functional; settings: MTCC 739, 24 h
[10] = system: Staphylococcus aureus; test: Antimicrobial activity against Staphylococcus aureus MLS16 MTCC 2940 assessed as growth inhibition after 24 hrs by agar well diffusion method; format: functional; settings: MLS16 MTCC 2940, 24 h
[11] = system: Pseudomonas aeruginosa; test: Antimicrobial activity against Pseudomonas aeruginosa MTCC 2453 assessed as growth inhibition after 24 hrs by agar well diffusion method; format: functional; settings: MTCC 2453, 24 h
[12] = system: Candida albicans; test: Antimicrobial activity against Candida albicans MTCC 3017 assessed as growth inhibition after 24 hrs by agar well diffusion method; format: functional; settings: MTCC 3017, 24 h
[13] = system: Staphylococcus aureus; test: Bactericidal activity against Staphylococcus aureus MLS16 MTCC 2940 after 24 hrs by serial dilution method; format: functional; settings: MLS16 MTCC 2940, 24 h
[14] = system: Raoultella planticola; test: Antimicrobial activity against Klebsiella planticola MTCC 530 assessed as growth inhibition after 24 hrs by agar well diffusion method; format: functional; settings: MTCC 530, 24 h
[15] = system: Micrococcus luteus; test: Antibiofilm activity against Micrococcus luteus MTCC 2470 after 24 hrs by crystal violet staining based assay; format: functional, organism-based; settings: MTCC 2470, 24 h
Summary of the method: (§1)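 Biofilm inhibition tested for amine esters and esterquats. IC50 values (µg/mL) are the mean of three determinations, with ciprofloxacin as reference.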

[16] = system: Staphylococcus aureus; test: Antibiofilm activity against Staphylococcus aureus MLS16 MTCC 2940 after 24 hrs by crystal violet staining based assay; format: functional, organism-based; settings: MLS16 MTCC 2940, 24 h; summary of the method: as §1
[17] = system: Staphylococcus aureus; test: Antibiofilm activity against Staphylococcus aureus MTCC 96 after 24 hrs by crystal violet staining based assay; format: functional, organism-based; settings: MTCC 96, 24 h; summary of the method: as §1

Row | SMILES | MIC [2] | MIC [4] | MIC [5] | MIC [8] | MIC [10] | MIC [11] | MIC [12] | IC50 [15] | IC50 [16] | IC50 [17] | MBC [1] | MBC [3] | MBC [6] | MBC [7] | MBC [9] | MBC [13] | MIC [14]
1 | COC(=O)CCCCCCCCCCN(C1CCCCC1)C1CCCCC1 | > 125 µg/mL | 62.5 µg/mL (≈ 165 µM) | 15.6 µg/mL (≈ 41.1 µM) | 31.2 µg/mL (≈ 82.2 µM) | 31.2 µg/mL (≈ 82.2 µM) | > 125 µg/mL | > 125 µg/mL | 19.9 µg/mL (≈ 52.4 µM) | 20.8 µg/mL (≈ 54.8 µM) | 21.3 µg/mL (≈ 56.1 µM) | > 125 µg/mL | > 125 µg/mL | 62.5 µg/mL (≈ 165 µM) | 31.2 µg/mL (≈ 82.2 µM) | > 125 µg/mL | > 125 µg/mL | > 125 µg/mL
2 | CCCCCCCCCCCCNCCCCCCCCCCC(=O)OC | > 125 µg/mL | > 125 µg/mL | > 125 µg/mL | > 125 µg/mL | > 125 µg/mL | > 125 µg/mL | > 125 µg/mL | – | – | – | > 125 µg/mL | > 125 µg/mL | > 125 µg/mL | > 125 µg/mL | > 125 µg/mL | > 125 µg/mL | > 125 µg/mL
3 | CCCCCCCCCCCCN(CCCCCCCCCCC(=O)OC)CCCCCCCCCCC(=O)OC | > 125 µg/mL | > 125 µg/mL | > 125 µg/mL | > 125 µg/mL | > 125 µg/mL | > 125 µg/mL | > 125 µg/mL | – | – | – | > 125 µg/mL | > 125 µg/mL | > 125 µg/mL | > 125 µg/mL | > 125 µg/mL | > 125 µg/mL | > 125 µg/mL

Now from value to molecule, other results behind:

Row | MIC [2] | MIC [4] | MIC [5] | MIC [8] | MIC [10] | MIC [11] | MIC [12] | IC50 [15] | IC50 [16] | IC50 [17] | SMILES | MBC [1] | MBC [3] | MBC [6] | MBC [7] | MBC [9] | MBC [13] | MIC [14]
4 | > 125 µg/mL | > 125 µg/mL | > 125 µg/mL | > 125 µg/mL | > 125 µg/mL | > 125 µg/mL | > 125 µg/mL | – | – | – | CCCCCCCCCCCCCCCCCCNCCCCCCCCCCC(=O)OC | > 125 µg/mL | > 125 µg/mL | > 125 µg/mL | > 125 µg/mL | > 125 µg/mL | > 125 µg/mL | > 125 µg/mL
5 | > 125 µg/mL | > 125 µg/mL | > 125 µg/mL | > 125 µg/mL | > 125 µg/mL | > 125 µg/mL | > 125 µg/mL | – | – | – | CCCCCCCCCCCCCCCCCCN(CCCCCCCCCCC(=O)OC)CCCCCCCCCCC(=O)OC | > 125 µg/mL | > 125 µg/mL | > 125 µg/mL | > 125 µg/mL | > 125 µg/mL | > 125 µg/mL | > 125 µg/mL
6 | > 125 µg/mL | 62.5 µg/mL (≈ 126 µM) | 31.2 µg/mL (≈ 62.7 µM) | 31.2 µg/mL (≈ 62.7 µM) | 62.5 µg/mL (≈ 126 µM) | > 125 µg/mL | > 125 µg/mL | 18.6 µg/mL (≈ 37.4 µM) | – | 20.1 µg/mL (≈ 40.4 µM) | CCCCCCN(CCCCCCCCCCC(=O)OC)CCCCCCCCCCC(=O)OC | > 125 µg/mL | > 125 µg/mL | 62.5 µg/mL (≈ 126 µM) | 62.5 µg/mL (≈ 126 µM) | > 125 µg/mL | > 125 µg/mL | > 125 µg/mL
